UPR XBP1 act = activators of adaptive arm of unfolded protein response (XBP1); 330,000 tested, 0.33% active; CHO-XBP1 luciferase reporter, IRE1-XBP1 UPR activation, luminescence; percent of tunicamycin response, DMSO as zero; activation, % at 20 µM;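 active means versus positive control, 20 µM dose yields 30% or more activation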;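 further: 100% = tunicamycin at 10 µg/mL and 0% = DMSO only wells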
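Material: CHO cell line with stable XBP1 luciferase reporter; buffer or medium: F12 medium containing 10% fetal bovine serum; compound: single point, 20 µM final compound, 1% DMSO; incubation: 6 h treatment, 37 °C; measured by: glow luminescence from Steady-Glo reagent; evaluation: activation, % of tunicamycin; control set: tunicamycin high, DMSO low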
B2AR ag = activates human beta-2 adrenergic receptor causing internalization; P07550; Am2.2-beta2AR cells, FAP receptor internalization, flow cytometry; response, % (test concentration not listed); 340,000 tested, 0.43% active; AID 504454;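 active means response above a set limit, near 3 SD of response in nonfluorescent compounds, cut at about 42% in these data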
Target sequence (P07550 whole entry, looked up): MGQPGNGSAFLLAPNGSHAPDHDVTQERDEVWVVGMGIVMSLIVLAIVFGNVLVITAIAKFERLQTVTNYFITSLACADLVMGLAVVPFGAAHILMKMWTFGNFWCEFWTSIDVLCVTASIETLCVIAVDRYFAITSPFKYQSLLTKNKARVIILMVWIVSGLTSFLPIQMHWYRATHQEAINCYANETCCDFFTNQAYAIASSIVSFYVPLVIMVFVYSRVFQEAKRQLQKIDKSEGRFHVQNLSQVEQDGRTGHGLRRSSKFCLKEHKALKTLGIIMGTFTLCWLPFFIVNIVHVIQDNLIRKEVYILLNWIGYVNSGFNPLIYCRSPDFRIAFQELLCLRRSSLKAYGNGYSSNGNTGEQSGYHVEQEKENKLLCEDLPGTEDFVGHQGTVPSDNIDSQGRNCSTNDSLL
UPR CHOP act = activators of apoptotic arm of unfolded protein response (CHOP). CHO-CHOP luciferase reporter, UPR activation, luminescence; percent of tunicamycin response over DMSO baseline. activation, % at 10 µM. 330,000 tested, 0.34% active. AID 449763;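 active means at 10 µM dose, activation of 40% or more, normalized to positive control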;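 further: 100% = tunicamycin at 10 µg/mL and 0% = DMSO alone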
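System: CHO-CHOP luciferase reporter cell line | Buffer or medium: F12 medium containing 10% fetal bovine serum | Doses: One dose, 10 µM in 0.5% DMSO | Times: 6 h compound exposure at 37 °C after overnight seeding | Signal: Luciferase luminescence | Read-out: % activation vs tunicamycin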
p-CIP stab down = p/CIP protein destabilization | 290,000 tested, 0.01% active | F442A p/CIP-EGFP cells, EGFP fluorescence, 16 h | Q05BA5 | AID 1984 | decrease of EGFP signal, % at 10 µM;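 active means EGFP signal decrease of at least 30% at 10 µM or well 3 SD below plate mean, unless failing retest; inactive means the rest, including hits failing retest or dose response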
CHOP inh = CHOP inhibition in unfolded protein response; CHO-K1 CHOP-promoter luciferase, tunicamycin-induced, 15-18 h; inhibition, % at 10 µM; 220,000 tested, 3.8% active; AID 2732;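 active means compounds that reduced the stress-induced luciferase reporter signal by more than about 70% of percent inhibition, limit read from the data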;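 further: 0% = tunicamycin plus vehicle and 100% = wells without tunicamycin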
Dynein cargo inh = blocks dynein driven cargo transport along microtubules | 220,000 tested, 0.47% active | 3617.4 mouse cells, GR-EGFP nuclear translocation imaging; test concentration mostly 20 µM; stimulated with dexamethasone, 1 µM; stronger effect = lower value | z-score, hits read low;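 active means plate z-score of nuclear minus cytoplasmic receptor signal below a set negative limit, without overly bright fluorescence or cell loss, cut at about -3.5 in these data, passing the limit was not always enough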;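 further: z-score of nuclear minus cytoplasmic ring GR-EGFP intensity difference per well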
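Buffer or medium: tet-free medium with charcoal-stripped serum / Also added: dexamethasone agonist, 1.0 µM final, for 30 min / Timing: induction 48 h, compound 1 h, agonist 30 min / Measured by: high-content fluorescence imaging after fixation / Read-out: nuclear-to-cytoplasmic GR-EGFP distribution per well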
Numbers without * were called inactive. Shown is part of a subset that was picked to be rich in hits.

CC(C)(C)c1ccc(NC(=O)CNC2CCCc3ccccc32)cc1 (stereo unspecified) was read as UPR XBP1 act 1, B2AR ag 5, UPR CHOP act 0, p-CIP stab down 10, CHOP inh 91* and Dynein cargo inh -0.51.
For CN1/C(=C/c2cccc[n+]2CCO)Sc2ccccc21 the results were UPR XBP1 act 0, B2AR ag 0, UPR CHOP act -2 and p-CIP stab down 2.
`Cc1ccc(/C=N\NC(=O)/C(=C\Nc2nccc(C)n2)NC(=O)c2ccccc2)cc1` gave UPR XBP1 act -5, B2AR ag 4, UPR CHOP act 5, p-CIP stab down -5, CHOP inh -5 and Dynein cargo inh -0.25.
Screening COc1ccc(N2CCN(C(=O)CN3CCN(c4nc(-c5ccc(F)cc5)cs4)CC3)CC2)cc1 returned UPR XBP1 act -1, B2AR ag 1, UPR CHOP act 6, p-CIP stab down -22, CHOP inh 80* and Dynein cargo inh 1.3.
For CCCCN(CCCC)Cc1cc2ccccc2c2c1COC2 the results were UPR XBP1 act -4, B2AR ag -8, UPR CHOP act 1, p-CIP stab down 8, CHOP inh 76* and Dynein cargo inh 0.068.
`O=C(CSc1nc2scc(-c3ccco3)c2c(=O)n1-c1ccccc1)NCC1CCCO1` (stereo unspecified) gave UPR XBP1 act -1, B2AR ag 4, UPR CHOP act 4, p-CIP stab down 23, CHOP inh 100* and Dynein cargo inh -0.64.
CC1CCN(C(=O)c2cc3nc(-c4ccccc4)cc(-c4ccccc4)n3n2)CC1 was read as UPR XBP1 act -1, B2AR ag -14, UPR CHOP act 0, p-CIP stab down -4, CHOP inh 75* and Dynein cargo inh -0.49.
`CCCCc1c(C)nc(Nc2ccc(OC)cc2)[nH]c1=O` gave UPR XBP1 act -1, B2AR ag -1, UPR CHOP act 2, p-CIP stab down -17, CHOP inh 29 and Dynein cargo inh -0.14.
`Cc1cccc(-c2csc(N)c2C(=O)OC(C)C)c1` gave UPR XBP1 act 3, B2AR ag 1, UPR CHOP act 0, p-CIP stab down -20, CHOP inh 74* and Dynein cargo inh -0.72.
CCCCCc1ccc(OCCCC[n+]2ccc(C)cc2)c(CCCCC)c1 was read as UPR XBP1 act 5, B2AR ag 8, UPR CHOP act 0, p-CIP stab down -15, CHOP inh 75* and Dynein cargo inh -1.1.
Screening FC(F)(F)c1cc(-c2ccccc2)nc(NCc2cccs2)n1 returned UPR XBP1 act -1, B2AR ag -22, UPR CHOP act 1, p-CIP stab down 3, CHOP inh 75* and Dynein cargo inh -0.12.
FC(F)(F)c1cccc(NC(=S)NCc2ccc(Cl)cc2)c1 was read as UPR XBP1 act -1, B2AR ag 4, UPR CHOP act -1, p-CIP stab down 2, CHOP inh 95* and Dynein cargo inh 0.75.
CCOC(=O)c1c(NC(=O)C2COc3ccccc3O2)sc2c1CCN(Cc1ccccc1)C2 (stereo unspecified) was read as UPR XBP1 act -2, B2AR ag 6, UPR CHOP act 4, p-CIP stab down 12, CHOP inh 14 and Dynein cargo inh -0.45.
Screening C/C(=N\Nc1nnc(-c2ccccc2)c(-c2ccccc2)n1)c1cccc([N+](=O)[O-])c1 returned UPR XBP1 act 0, B2AR ag 4, UPR CHOP act -1, p-CIP stab down 0, CHOP inh 78* and Dynein cargo inh 4.
CCSc1nc(C)cc(C)c1S(=O)(=O)c1ccccc1C was read as UPR XBP1 act -5, B2AR ag -6, UPR CHOP act 1, p-CIP stab down 5, CHOP inh 71* and Dynein cargo inh 0.085.
Screening Cc1cc(C)c(O)c(-c2cc(C(=O)Nc3ccc(S(=O)(=O)N4CCOCC4)cc3)[nH]n2)c1 returned UPR XBP1 act 4, B2AR ag 36, UPR CHOP act 11, p-CIP stab down 6, CHOP inh 85* and Dynein cargo inh 4.
Screening Cc1cc(C)cc(Oc2ccccc2/C=N\O)c1 returned UPR XBP1 act 0, B2AR ag -5, UPR CHOP act -1, p-CIP stab down 4, CHOP inh 73* and Dynein cargo inh 0.25.
Screening O=C(COc1ccccc1)NNc1nc2c(F)cc(F)cc2s1 returned UPR XBP1 act -3, B2AR ag -4, UPR CHOP act 2, p-CIP stab down -9, CHOP inh 7 and Dynein cargo inh 2.7.
Screening N#CC1=C(N)NC(SCc2ccc(Cl)cc2)=C(C#N)C12CCCCC2 returned UPR XBP1 act 5, B2AR ag -3, UPR CHOP act -1, p-CIP stab down -3, CHOP inh 61 and Dynein cargo inh -0.17.
Cc1ccc(S(=O)(=O)N(C)CCCC(=O)NC(C)(C)CO)cc1 was read as UPR XBP1 act -1, B2AR ag 4, UPR CHOP act 1, p-CIP stab down -1, CHOP inh -7 and Dynein cargo inh -0.86.
Screening Cc1ccccc1NC(=O)CSc1nc2cc3c(cc2cc1C)CCC3 returned UPR XBP1 act 0, B2AR ag -10, UPR CHOP act -1, p-CIP stab down 5, CHOP inh 68 and Dynein cargo inh 0.13.
Screening CCN=C1SC(C(=O)Nc2cccc(Cl)c2)CC(=O)N1CC (stereo unspecified) returned UPR XBP1 act -1, B2AR ag 5, UPR CHOP act -2, p-CIP stab down 3, CHOP inh -9 and Dynein cargo inh 2.5.
`O=C1/C(=C/c2ccccc2)NC(=S)N1C(c1ccccc1)c1ccccc1` gave UPR XBP1 act -1, B2AR ag 0, UPR CHOP act -2, p-CIP stab down 3, CHOP inh 89* and Dynein cargo inh -0.43.
Screening NC(=O)c1c(NC(=O)Cn2cnc([N+](=O)[O-])n2)sc2c1CCCC2 returned UPR XBP1 act -4, B2AR ag -13, UPR CHOP act -1, p-CIP stab down -7, CHOP inh 11 and Dynein cargo inh 0.19.
For CC(C)CN(C(=O)c1ccc(Br)o1)C1CCS(=O)(=O)C1 (stereo unspecified) the results were UPR XBP1 act -5, B2AR ag 3 and UPR CHOP act 1.
For CCN(CC)CCNCc1ccc(-c2ccc(Cl)cc2)o1 the results were UPR XBP1 act 1, B2AR ag 5, UPR CHOP act -3, p-CIP stab down -1, CHOP inh 82* and Dynein cargo inh -0.42.

Bioassay records: PubChem BioAssay, several laboratories
